Reference: ChEMBL document CHEMBL1151473, “Posaconazole activity against Candida glabrata after exposure to caspofungin or amphotericin B” (2008)
≈ marks a conversion by molar mass, not a printed value. Calls of active or inactive are those of the source. The calls are words filed in the database; no cut-off is given here.

Experiments:
Nakaseomyces glabratus [1] = assay: Antifungal activity against Candida glabrata isolate 4293 pretreated overnight with 0.5 times of amphotericin B MIC measured after 48 hrs by broth microdilution method; assay type: functional
Nakaseomyces glabratus [2] = assay: Antifungal activity against Candida glabrata isolate 4293 pretreated overnight with 0.5 times of caspofungin MIC measured after 48 hrs by broth microdilution method; assay type: functional
Nakaseomyces glabratus [3] = assay: Antifungal activity against Candida glabrata isolate 4370 pretreated overnight with 0.5 times of amphotericin B MIC measured after 48 hrs by broth microdilution method; assay type: functional
Nakaseomyces glabratus [4] = assay: Antifungal activity against Candida glabrata isolate 4370 pretreated overnight with 0.5 times of caspofungin MIC measured after 48 hrs by broth microdilution method; assay type: functional
Nakaseomyces glabratus [5] = assay: Antifungal activity against Candida glabrata isolate 4293 assessed as viable yeast cells pretreated overnight with 0.015 ug/ml caspofungin measured at 0.5 ug/ml after 48 hrs; assay type: functional
Nakaseomyces glabratus [6] = assay: Antifungal activity against Candida glabrata isolate 4293 assessed as viable yeast cells pretreated overnight with 0.25 ug/ml caspofungin measured at 0.5 ug/ml after 48 hrs; assay type: functional
Nakaseomyces glabratus [7] = assay: Antifungal activity against Candida glabrata isolate 4293 assessed as viable yeast cells pretreated overnight with 0.015 ug/ml caspofungin measured at 4 ug/ml measured after 48 hrs; assay type: functional
Nakaseomyces glabratus [8] = assay: Antifungal activity against Candida glabrata isolate 4293 assessed as viable yeast cells pretreated overnight with 0.25 ug/ml caspofungin measured at 4 ug/ml measured after 48 hrs; assay type: functional
Nakaseomyces glabratus [9] = assay: Antifungal activity against Candida glabrata isolate 4293 at 5 ug/disk after 24 hrs by halo assay; assay type: functional; details: isolate 4293, 24 h, read-out: IZ
Outline: (§1)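 Exposed or unexposed C. glabrata 4293 cells (1 x 10^6 CFU/ml) plated on Mueller-Hinton agar with methylene blue. 6-mm disks loaded with 20 µl posaconazole at 5 or 15 µg. Incubated at 35°C; inhibition zone diameters measured at 24 and 48 h; quintuplicate.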

Nakaseomyces glabratus [10] = assay: Antifungal activity against Candida glabrata isolate 4293 at 15 ug/disk after 24 hrs by halo assay; assay type: functional; details: isolate 4293, 24 h, read-out: IZ; outline: as §1
Nakaseomyces glabratus [11] = assay: Antifungal activity against Candida glabrata isolate 4293 pretreated overnight with 0.5 times of caspofungin MIC measured at 5 ug/disk after 24 hrs by halo assay; assay type: functional; details: read-out: IZ; outline: as §1
Nakaseomyces glabratus [12] = assay: Antifungal activity against Candida glabrata isolate 4293 pretreated overnight with 0.5 times of caspofungin MIC measured at 15 ug/disk after 24 hrs by halo assay; assay type: functional; details: read-out: IZ; outline: as §1
Nakaseomyces glabratus [13] = assay: Antifungal activity against Candida glabrata isolate 4198 pretreated overnight with 0.5 times of amphotericin B MIC measured after 48 hrs by broth microdilution method; assay type: functional
Candida parapsilosis = assay: Antifungal activity against Candida parapsilosis ATCC 22019 after 48 hrs by broth microdilution method; assay type: functional; details: Lodderomyces parapsilosis, ATCC 22019, 48 h
Outline: (§2)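 CLSI broth microdilution with final drug concentrations […], incubated at 35°C and read spectrophotometrically at 490 nm at 24 and 48 h. MIC is the first concentration giving 50% turbidity reduction versus control, or 90% for amphotericin B. Run in quintuplicate.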

Nakaseomyces glabratus [14] = assay: Antifungal activity against Candida glabrata isolate 4198 after 48 hrs by broth microdilution method; assay type: functional; outline: as §2
Nakaseomyces glabratus [15] = assay: Antifungal activity against Candida glabrata isolate 4205 after 48 hrs by broth microdilution method; assay type: functional; details: isolate 4205, 48 h; outline: as §2
Nakaseomyces glabratus [16] = assay: Antifungal activity against Candida glabrata isolate 4293 after 48 hrs by broth microdilution method; assay type: functional; outline: as §2
Nakaseomyces glabratus [17] = assay: Antifungal activity against Candida glabrata isolate 4370 after 48 hrs by broth microdilution method; assay type: functional; outline: as §2
Nakaseomyces glabratus [18] = assay: Antifungal activity against Candida glabrata isolate 4198 pretreated overnight with 0.5 times of caspofungin MIC measured after 48 hrs by broth microdilution method; assay type: functional
Nakaseomyces glabratus [19] = assay: Antifungal activity against Candida glabrata isolate 4205 pretreated overnight with 0.5 times of amphotericin B MIC measured after 48 hrs by broth microdilution method; assay type: functional
Nakaseomyces glabratus [20] = assay: Antifungal activity against Candida glabrata isolate 4205 pretreated overnight with 0.5 times of caspofungin MIC measured after 48 hrs by broth microdilution method; assay type: functional
Nakaseomyces glabratus [21] = assay: Antifungal activity against Candida glabrata isolate 4293 pretreated overnight with 0.125 times of caspofungin MIC measured at 5 ug/disk after 24 hrs by halo assay; assay type: functional; details: read-out: IZ; outline: as §1
Nakaseomyces glabratus [22] = assay: Antifungal activity against Candida glabrata isolate 4293 pretreated overnight with 0.125 times of caspofungin MIC measured at 15 ug/disk after 24 hrs by halo assay; assay type: functional; details: read-out: IZ; outline: as §1
Nakaseomyces glabratus [23] = assay: Antifungal activity against Candida glabrata isolate 4293 pretreated overnight with 0.5 times of amphotericin B MIC measured at 5 ug/disk after 24 hrs by halo assay; assay type: functional; details: read-out: IZ; outline: as §1
Nakaseomyces glabratus [24] = assay: Antifungal activity against Candida glabrata isolate 4293 pretreated overnight with 0.5 times of amphotericin B MIC measured at 15 ug/disk after 24 hrs by halo assay; assay type: functional; details: read-out: IZ; outline: as §1
Nakaseomyces glabratus [25] = assay: Antifungal activity against Candida glabrata isolate 4293 pretreated overnight with 0.125 times of amphotericin B MIC measured at 5 ug/disk after 24 hrs by halo assay; assay type: functional; details: read-out: IZ; outline: as §1
Nakaseomyces glabratus [26] = assay: Antifungal activity against Candida glabrata isolate 4293 pretreated overnight with 0.125 times of amphotericin B MIC measured at 15 ug/disk after 24 hrs by halo assay; assay type: functional; details: read-out: IZ; outline: as §1
Nakaseomyces glabratus [27] = assay: Antifungal activity against 2.44 x 10^8 CFU Candida glabrata isolate 4293 infected in CD1 mouse assessed as reduction in colony forming units treated with a therapeutic regimen of sterile saline solution from day 1 to day 2 followed by 15 mg/kg/day drug administration via oral gavage from day 3 to day 6 post […] challenge measured on day 7 postinfection relative to control; assay type: functional, organism-based
Outline: (§3)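 CD1 male mice, 25 g, made neutropenic with intraperitoneal cyclophosphamide at 200 mg/kg/day on days −4, +1 and +4. Infected intravenously with C. glabrata 4293 in 0.2 ml. Therapy starts 24 h postchallenge: sterile saline placebo, then once-daily oral gavage in 0.2 ml. Kidney pairs homogenized and plated on Sabouraud dextrose agar for CFU; seven to eight animals per group; medians reported.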

Nakaseomyces glabratus [28] = assay: Antifungal activity against 1.04 x 10^8 CFU Candida glabrata isolate 4293 infected in CD1 mouse assessed as reduction in colony forming units treated with a therapeutic regimen of sterile saline solution from day 1 to day 2 followed by 30 mg/kg/day drug administration via oral gavage from day 3 to day 6 post viral challenge measured on day 7 postinfection relative to control; assay type: functional, organism-based; outline: as §3
Nakaseomyces glabratus [29] = assay: Antifungal activity against 2.44 x 10^8 CFU Candida glabrata isolate 4293 infected in CD1 mouse assessed as reduction in fungal burden per kidney pair at 1 mg/kg/day, ip administered from day 1 to day 2 post viral challenge measured on day 3 postinfection; assay type: functional, organism-based
Outline: (§4)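 Male CD1 mice (25 g) made neutropenic with cyclophosphamide 200 mg/kg/day ip on days −4, +1 and +4 postinfection. Infected iv with C. glabrata 4293 in 0.2 ml. Treatment began 24 h postchallenge, with 1 mg/kg/day ip in 0.2 ml. Sacrifice on day 3 or day 7. Kidney pairs homogenized; diluted and undiluted aliquots plated on Sabouraud dextrose agar for CFU. Medians reported; 7–8 mice per group.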

Nakaseomyces glabratus [30] = assay: Antifungal activity against 1.04 x 10^8 CFU Candida glabrata isolate 4293 infected in CD1 mouse assessed as reduction in fungal burden per kidney pair at 1 mg/kg/day, ip administered from day 1 to day 2 post viral challenge measured on day 3 postinfection; assay type: functional, organism-based; outline: as §4
Nakaseomyces glabratus [31] = assay: Antifungal activity against 2.44 x 10^8 CFU Candida glabrata isolate 4293 infected in CD1 mouse assessed as reduction in […] per kidney pair at 1 mg/kg/day, ip administered from day 1 to day 2 followed by PEG-200 infusion from day 3 to day 6 […] measured on day 7 postinfection relative to control; assay type: functional, organism-based; outline: as §4
Nakaseomyces glabratus [32] = assay: Antifungal activity against 1.04 x 10^8 CFU Candida glabrata isolate 4293 infected in CD1 mouse assessed as reduction in viral count per kidney pair at 1 mg/kg/day, ip administered from day 1 to day 2 followed by PEG-200 infusion from day 3 to day 6 post viral challenge measured on day 7 postinfection relative to control; assay type: functional, organism-based; outline: as §4
Nakaseomyces glabratus [33] = assay: Antifungal activity against 2.44 x 10^8 CFU Candida glabrata isolate 4293 infected in CD1 mouse assessed as inhibition of regrowth in fungal burden in kidney at 1 mg/kg/day, ip administered from day 1 to day 2 post viral challenge measured on day 7 postinfection; assay type: functional, organism-based; outline: as §4
Nakaseomyces glabratus [34] = assay: Antifungal activity against 1.04 x 10^8 CFU Candida glabrata isolate 4293 infected in CD1 mouse assessed as inhibition of regrowth in fungal burden in kidney at 1 mg/kg/day, ip administered from day 1 to day 2 post viral challenge measured on day 7 postinfection; assay type: functional, organism-based; outline: as §4
Nakaseomyces glabratus [35] = assay: Antifungal activity against 2.44 x 10^8 CFU Candida glabrata isolate 4293 infected in CD1 mouse assessed as inhibition of regrowth in fungal burden in kidney at 1 mg/kg/day, ip administered from day 1 to day 2 followed by PEG-200 infusion from day 3 to day 6 post viral challenge measured on day 7 postinfection; assay type: functional, organism-based; outline: as §4
Nakaseomyces glabratus [36] = assay: Antifungal activity against 1.04 x 10^8 CFU Candida glabrata isolate 4293 infected in CD1 mouse assessed as inhibition of regrowth in fungal burden in kidney at 1 mg/kg/day, ip administered from day 1 to day 2 followed by PEG-200 infusion from day 3 to day 6 post viral challenge measured on day 7 postinfection; assay type: functional, organism-based; outline: as §4

Structure (SMILES): CC[C@@H]([C@H](C)O)n1ncn(-c2ccc(N3CCN(c4ccc(OC[C@@H]5CO[C@@](Cn6cncn6)(c6ccc(F)cc6F)C5)cc4)CC3)cc2)c1=O [POSACONAZOLE]
- MIC (Nakaseomyces glabratus [1]): 0.25 µg/mL (≈ 0.357 µM)
- MIC (Nakaseomyces glabratus [2]): 0.125 µg/mL (≈ 0.178 µM)
- MIC (Nakaseomyces glabratus [3]): 0.06 µg/mL (≈ 0.0856 µM)
- MIC (Nakaseomyces glabratus [4]): 0.125 µg/mL (≈ 0.178 µM)
- Activity (Nakaseomyces glabratus [5]): 6.2%
- Activity (Nakaseomyces glabratus [6]): 6.2%
- Activity (Nakaseomyces glabratus [7]): 0.01%
- Activity (Nakaseomyces glabratus [8]): 0.01%
- zone of inhibition at 5 µg/disc (Nakaseomyces glabratus [9]): 29 mm
- zone of inhibition at 15 µg/disc (Nakaseomyces glabratus [10]): 30 mm
- zone of inhibition at 5 µg/disc (Nakaseomyces glabratus [11]): 26.8 mm
- zone of inhibition at 15 µg/disc (Nakaseomyces glabratus [12]): 29 mm
- MIC (Nakaseomyces glabratus [13]): 0.5 µg/mL (≈ 0.713 µM)
- MIC (Candida parapsilosis): ≤ 0.03 µg/mL
- MIC (Nakaseomyces glabratus [14]): 0.5 µg/mL (≈ 0.713 µM)
- MIC (Nakaseomyces glabratus [15]): ≤ 0.03 µg/mL
- MIC (Nakaseomyces glabratus [16]): 0.25 µg/mL (≈ 0.357 µM)
- MIC (Nakaseomyces glabratus [17]): 0.06 µg/mL (≈ 0.0856 µM)
- MIC (Nakaseomyces glabratus [18]): 1 µg/mL (≈ 1.43 µM)
- MIC (Nakaseomyces glabratus [19]): ≤ 0.03 µg/mL
- MIC (Nakaseomyces glabratus [20]): 0.06 µg/mL (≈ 0.0856 µM)
- zone of inhibition at 5 µg/disc (Nakaseomyces glabratus [21]): 28 mm
- zone of inhibition at 15 µg/disc (Nakaseomyces glabratus [22]): 29.6 mm
- zone of inhibition at 5 µg/disc (Nakaseomyces glabratus [23]): 28.4 mm
- zone of inhibition at 15 µg/disc (Nakaseomyces glabratus [24]): 29.8 mm
- zone of inhibition at 5 µg/disc (Nakaseomyces glabratus [25]): 27 mm
- zone of inhibition at 15 µg/disc (Nakaseomyces glabratus [26]): 30 mm
- Activity (Nakaseomyces glabratus [27]): Active
- Activity (Nakaseomyces glabratus [28]): Active

Structure (SMILES): C[C@@H]1[C@H](O)[C@@H](C)/C=C/C=C/C=C/C=C/C=C/C=C/C=C/[C@H](O[C@@H]2O[C@H](C)[C@@H](O)[C@H](N)[C@@H]2O)C[C@@H]2O[C@](O)(C[C@@H](O)C[C@@H](O)[C@H](O)CC[C@@H](O)C[C@@H](O)CC(=O)O[C@H]1C)C[C@H](O)[C@H]2C(=O)O [AMPHOTERICIN B]
- MIC (Candida parapsilosis): 1 µg/mL (≈ 1.08 µM)
- MIC (Nakaseomyces glabratus [14]): 0.5 µg/mL (≈ 0.541 µM)
- MIC (Nakaseomyces glabratus [15]): 0.5 µg/mL (≈ 0.541 µM)
- MIC (Nakaseomyces glabratus [16]): 0.5 µg/mL (≈ 0.541 µM)
- MIC (Nakaseomyces glabratus [17]): 1 µg/mL (≈ 1.08 µM)
- Activity (Nakaseomyces glabratus [29]): inactive
- Activity (Nakaseomyces glabratus [30]): inactive
- Activity (Nakaseomyces glabratus [31]): Active
- Activity (Nakaseomyces glabratus [32]): Active
- Activity (Nakaseomyces glabratus [33]): inactive
- Activity (Nakaseomyces glabratus [34]): inactive
- Activity (Nakaseomyces glabratus [35]): inactive
- Activity (Nakaseomyces glabratus [36]): inactive
